Data published in ChEMBL document CHEMBL1629444, “DNA-dependent protein kinase (DNA-PK) inhibitors. Synthesis and biological activity of quinolin-4-one and pyridopyrimidin-4-one surrogates for the chromen-4-one chemotype” (J Med Chem, 2010).

system: HeLa; test: Potentiation of ionizing radiation-induced cytotoxicity in human HeLa cells assessed as dose modification ratio at 0.5 uM pretreated 1 hr before 2 Gy ionizing radiation by Giemsa staining relative untreated control; type: functional
Method in brief: (§1)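 HeLa cells seeded in six-well dishes and left overnight at 37 °C/5% CO2. Compound or vehicle given 1 h before a single 2 Gy X-ray dose, then incubated overnight. Medium replaced without compound and cells grown 6-8 days. Colonies Giemsa-stained and counted automatically. DMR is % survival at 2 Gy without compound divided by % survival at 2 Gy with compound.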

Row | Structure (SMILES) | Ratio
1 | O=C(CCN1CCOCC1)Nc1ccc(-c2cccc3c(=O)cc(N4CCOCC4)[nH]c23)c2sc3ccccc3c12 | 2.8
2 | O=C(CCN1CCCCC1)Nc1ccc(-c2cccc3c(=O)cc(N4CCOCC4)[nH]c23)c2sc3ccccc3c12 | 2.9
3 | O=C(CCNCC1CCCO1)Nc1ccc(-c2cccc3c(=O)cc(N4CCOCC4)[nH]c23)c2sc3ccccc3c12 (stereo not drawn) | 2.1
4 | CC(=O)N1CCN(CCC(=O)Nc2ccc(-c3cccc4c(=O)cc(N5CCOCC5)[nH]c34)c3sc4ccccc4c23)CC1 | 2.6
5 | O=C(CCN1CCCCCC1)Nc1ccc(-c2cccc3c(=O)cc(N4CCOCC4)[nH]c23)c2sc3ccccc3c12 | 2.2
6 | C[C@@H]1CN(CCC(=O)Nc2ccc(-c3cccc4c(=O)cc(N5CCOCC5)[nH]c34)c3sc4ccccc4c23)C[C@H](C)O1 | 2.2
7 | O=C(CN1CCOCC1)Nc1ccc(-c2cccn3c(=O)cc(N4CCOCC4)nc23)c2oc3ccccc3c12 | 2.3
8 | CN1CCN(CC(=O)Nc2ccc(-c3cccn4c(=O)cc(N5CCOCC5)nc34)c3oc4ccccc4c23)CC1 | 4.3
9 | C[C@@H]1CN(CC(=O)Nc2ccc(-c3cccn4c(=O)cc(N5CCOCC5)nc34)c3oc4ccccc4c23)C[C@H](C)O1 | 3
10 | CCN1CCN(CC(=O)Nc2ccc(-c3cccn4c(=O)cc(N5CCOCC5)nc34)c3oc4ccccc4c23)CC1 | 6.4
11 | O=C(CN1CCN(CCO)CC1)Nc1ccc(-c2cccn3c(=O)cc(N4CCOCC4)nc23)c2oc3ccccc3c12 | 5.8
12 | CC(C)NC(=O)CN1CCN(CC(=O)Nc2ccc(-c3cccn4c(=O)cc(N5CCOCC5)nc34)c3oc4ccccc4c23)CC1 | 13
13 | O=C(CCN1CCOCC1)Nc1ccc(-c2cccn3c(=O)cc(N4CCOCC4)nc23)c2oc3ccccc3c12 | 6.3
14 | O=C(CCN1CCCCC1)Nc1ccc(-c2cccn3c(=O)cc(N4CCOCC4)nc23)c2oc3ccccc3c12 | 1
15 | C[C@@H]1CN(CCC(=O)Nc2ccc(-c3cccn4c(=O)cc(N5CCOCC5)nc34)c3oc4ccccc4c23)C[C@H](C)O1 | 4.1
16 | O=C(CCNCC1CCCO1)Nc1ccc(-c2cccn3c(=O)cc(N4CCOCC4)nc23)c2oc3ccccc3c12 (stereo not drawn) | 7.4
17 | O=C(CN1CCOCC1)Nc1ccc(-c2cccc3c(=O)cc(N4CCOCC4)[nH]c23)c2oc3ccccc3c12 | 1.6
18 | COCCN1CCN(CC(=O)Nc2ccc(-c3cccc4c(=O)cc(N5CCOCC5)[nH]c34)c3oc4ccccc4c23)CC1 | 1.4
19 | CN1CCN(CC(=O)Nc2ccc(-c3cccc4c(=O)cc(N5CCOCC5)[nH]c34)c3oc4ccccc4c23)CC1 | 1.6
20 | C[C@@H]1CN(CC(=O)Nc2ccc(-c3cccc4c(=O)cc(N5CCOCC5)[nH]c34)c3oc4ccccc4c23)C[C@H](C)O1 | 1.6
21 | CCN1CCN(CC(=O)Nc2ccc(-c3cccc4c(=O)cc(N5CCOCC5)[nH]c34)c3oc4ccccc4c23)CC1 | 3.6
22 | O=C(CN1CCN(CCO)CC1)Nc1ccc(-c2cccc3c(=O)cc(N4CCOCC4)[nH]c23)c2oc3ccccc3c12 | 1.5
23 | CC(C)NC(=O)CN1CCN(CC(=O)Nc2ccc(-c3cccc4c(=O)cc(N5CCOCC5)[nH]c34)c3oc4ccccc4c23)CC1 | 1.6
24 | O=C(CCN1CCCCC1)Nc1ccc(-c2cccc3c(=O)cc(N4CCOCC4)[nH]c23)c2oc3ccccc3c12 | 1.1
25 | C[C@@H]1CN(CCC(=O)Nc2ccc(-c3cccc4c(=O)cc(N5CCOCC5)[nH]c34)c3oc4ccccc4c23)C[C@H](C)O1 | 0.9

system: not listed separately; test: Inhibition of DNA-PK isolated from human HeLa cell extract assessed as reduction in p53 Ser15 phosphorylation by chemiluminescence assay; type: cell-free

Row | Structure (SMILES) | IC50 [nM]
26 | CCN1CCN(CC(=O)Nc2ccc(-c3cccc4c(=O)cc(N5CCOCC5)oc34)c3sc4ccccc4c23)CC1 | 6
27 | CC(=O)N1CCN(CCC(=O)Nc2ccc(-c3cccc4c(=O)cc(N5CCOCC5)[nH]c34)c3sc4ccccc4c23)CC1 | 21
28 | O=C(CCN1CCCCCC1)Nc1ccc(-c2cccc3c(=O)cc(N4CCOCC4)[nH]c23)c2sc3ccccc3c12 | 141
29 | O=C(CN1CCOCC1)Nc1ccc(-c2cccn3c(=O)cc(N4CCOCC4)nc23)c2oc3ccccc3c12 | 59
30 | C[C@@H]1CN(CC(=O)Nc2ccc(-c3cccn4c(=O)cc(N5CCOCC5)nc34)c3oc4ccccc4c23)C[C@H](C)O1 | 15
31 | CCN1CCN(CC(=O)Nc2ccc(-c3cccn4c(=O)cc(N5CCOCC5)nc34)c3oc4ccccc4c23)CC1 | 29
32 | O=C(CN1CCN(CCO)CC1)Nc1ccc(-c2cccn3c(=O)cc(N4CCOCC4)nc23)c2oc3ccccc3c12 | 17
33 | CC(C)NC(=O)CN1CCN(CC(=O)Nc2ccc(-c3cccn4c(=O)cc(N5CCOCC5)nc34)c3oc4ccccc4c23)CC1 | 36
34 | O=C(CCN1CCOCC1)Nc1ccc(-c2cccn3c(=O)cc(N4CCOCC4)nc23)c2oc3ccccc3c12 | 77
35 | O=C(CCN1CCCCC1)Nc1ccc(-c2cccn3c(=O)cc(N4CCOCC4)nc23)c2oc3ccccc3c12 | 21
36 | O=C(CCNCC1CCCO1)Nc1ccc(-c2cccn3c(=O)cc(N4CCOCC4)nc23)c2oc3ccccc3c12 (stereo not drawn) | 75
37 | O=C(CN1CCOCC1)Nc1ccc(-c2cccc3c(=O)cc(N4CCOCC4)[nH]c23)c2oc3ccccc3c12 | 112
38 | COCCN1CCN(CC(=O)Nc2ccc(-c3cccc4c(=O)cc(N5CCOCC5)[nH]c34)c3oc4ccccc4c23)CC1 | 68
39 | CCN1CCN(CC(=O)Nc2ccc(-c3cccc4c(=O)cc(N5CCOCC5)[nH]c34)c3oc4ccccc4c23)CC1 | 77
40 | O=C(CN1CCN(CCO)CC1)Nc1ccc(-c2cccc3c(=O)cc(N4CCOCC4)[nH]c23)c2oc3ccccc3c12 | 39
41 | CC(C)NC(=O)CN1CCN(CC(=O)Nc2ccc(-c3cccc4c(=O)cc(N5CCOCC5)[nH]c34)c3oc4ccccc4c23)CC1 | 55
42 | O=C(CCN1CCCCC1)Nc1ccc(-c2cccc3c(=O)cc(N4CCOCC4)[nH]c23)c2oc3ccccc3c12 | 314
43 | C[C@@H]1CN(CCC(=O)Nc2ccc(-c3cccc4c(=O)cc(N5CCOCC5)[nH]c34)c3oc4ccccc4c23)C[C@H](C)O1 | 151

Continued by falling IC50, values first:

Row | IC50 [nM] | Structure (SMILES)
44 | 280 | O=c1cc(N2CCOCC2)nc2c3ccccc3ccn12
45 | 230 | O=c1cc(N2CCOCC2)oc2c1ccc1ccccc12
46 | 179 | O=C(CCN1CCOCC1)Nc1ccc(-c2cccc3c(=O)cc(N4CCOCC4)[nH]c23)c2sc3ccccc3c12
47 | 116 | CN1CCN(CC(=O)Nc2ccc(-c3cccc4c(=O)cc(N5CCOCC5)[nH]c34)c3oc4ccccc4c23)CC1
48 | 102 | O=C(CCNCC1CCCO1)Nc1ccc(-c2cccc3c(=O)cc(N4CCOCC4)[nH]c23)c2sc3ccccc3c12 (stereo not drawn)
49 | 70 | C[C@@H]1CN(CCC(=O)Nc2ccc(-c3cccn4c(=O)cc(N5CCOCC5)nc34)c3oc4ccccc4c23)C[C@H](C)O1
50 | 51 | O=C(CCN1CCCCC1)Nc1ccc(-c2cccc3c(=O)cc(N4CCOCC4)[nH]c23)c2sc3ccccc3c12
51 | 37 | C[C@@H]1CN(CC(=O)Nc2ccc(-c3cccc4c(=O)cc(N5CCOCC5)[nH]c34)c3oc4ccccc4c23)C[C@H](C)O1
52 | 30 | CN1CCN(CC(=O)Nc2ccc(-c3cccn4c(=O)cc(N5CCOCC5)nc34)c3oc4ccccc4c23)CC1
53 | 14 | C[C@@H]1CN(CCC(=O)Nc2ccc(-c3cccc4c(=O)cc(N5CCOCC5)[nH]c34)c3sc4ccccc4c23)C[C@H](C)O1

system: HeLa; test: Potentiation of ionizing radiation-induced cytotoxicity in human HeLa cells assessed as dose modification ratio at 0.1 uM pretreated 1 hr before 2 Gy ionizing radiation by Giemsa staining relative untreated control; type: functional; method in brief: as §1

Row | Structure (SMILES) | Ratio
54 | CCN1CCN(CC(=O)Nc2ccc(-c3cccc4c(=O)cc(N5CCOCC5)oc34)c3sc4ccccc4c23)CC1 | 3.2
55 | O=C(CN1CCOCC1)Nc1ccc(-c2cccn3c(=O)cc(N4CCOCC4)nc23)c2oc3ccccc3c12 | 1.4
56 | CN1CCN(CC(=O)Nc2ccc(-c3cccn4c(=O)cc(N5CCOCC5)nc34)c3oc4ccccc4c23)CC1 | 1.1
57 | C[C@@H]1CN(CC(=O)Nc2ccc(-c3cccn4c(=O)cc(N5CCOCC5)nc34)c3oc4ccccc4c23)C[C@H](C)O1 | 1
58 | CCN1CCN(CC(=O)Nc2ccc(-c3cccn4c(=O)cc(N5CCOCC5)nc34)c3oc4ccccc4c23)CC1 | 1.1
59 | O=C(CN1CCN(CCO)CC1)Nc1ccc(-c2cccn3c(=O)cc(N4CCOCC4)nc23)c2oc3ccccc3c12 | 1.3
60 | CC(C)NC(=O)CN1CCN(CC(=O)Nc2ccc(-c3cccn4c(=O)cc(N5CCOCC5)nc34)c3oc4ccccc4c23)CC1 | 1.7
61 | O=C(CCN1CCOCC1)Nc1ccc(-c2cccn3c(=O)cc(N4CCOCC4)nc23)c2oc3ccccc3c12 | 1.3
62 | O=C(CCN1CCCCC1)Nc1ccc(-c2cccn3c(=O)cc(N4CCOCC4)nc23)c2oc3ccccc3c12 | 2.5
63 | C[C@@H]1CN(CCC(=O)Nc2ccc(-c3cccn4c(=O)cc(N5CCOCC5)nc34)c3oc4ccccc4c23)C[C@H](C)O1 | 0.9
64 | O=C(CCNCC1CCCO1)Nc1ccc(-c2cccn3c(=O)cc(N4CCOCC4)nc23)c2oc3ccccc3c12 (stereo not drawn) | 1.3
65 | O=C(CN1CCOCC1)Nc1ccc(-c2cccc3c(=O)cc(N4CCOCC4)[nH]c23)c2oc3ccccc3c12 | 1.1
66 | COCCN1CCN(CC(=O)Nc2ccc(-c3cccc4c(=O)cc(N5CCOCC5)[nH]c34)c3oc4ccccc4c23)CC1 | 1.1
67 | CN1CCN(CC(=O)Nc2ccc(-c3cccc4c(=O)cc(N5CCOCC5)[nH]c34)c3oc4ccccc4c23)CC1 | 1.2
68 | C[C@@H]1CN(CC(=O)Nc2ccc(-c3cccc4c(=O)cc(N5CCOCC5)[nH]c34)c3oc4ccccc4c23)C[C@H](C)O1 | 1.1
69 | CCN1CCN(CC(=O)Nc2ccc(-c3cccc4c(=O)cc(N5CCOCC5)[nH]c34)c3oc4ccccc4c23)CC1 | 1.2
70 | O=C(CN1CCN(CCO)CC1)Nc1ccc(-c2cccc3c(=O)cc(N4CCOCC4)[nH]c23)c2oc3ccccc3c12 | 1.3
71 | CC(C)NC(=O)CN1CCN(CC(=O)Nc2ccc(-c3cccc4c(=O)cc(N5CCOCC5)[nH]c34)c3oc4ccccc4c23)CC1 | 1.4
72 | O=C(CCN1CCCCC1)Nc1ccc(-c2cccc3c(=O)cc(N4CCOCC4)[nH]c23)c2oc3ccccc3c12 | 1
73 | C[C@@H]1CN(CCC(=O)Nc2ccc(-c3cccc4c(=O)cc(N5CCOCC5)[nH]c34)c3oc4ccccc4c23)C[C@H](C)O1 | 0.8
